# Rows were chosen to be rich in hits. Some 2.9% of all compounds tested hit in one or more screens of this group.
# PGC1a acetyl inh – inhibitors of PGC1a acetylation signal, primary screen, cell-based, U2OS, AlphaScreen, inhibitor mode; AlphaScreen anti-acetyl-lysine; with virally co-expressed GCN5 acetyltransferase; inhibition, % at 15.6 µM; 350,000 tested, 0.17% active; AID 651687, 2012;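 active = every replicate shows inhibition of at least 40%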;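 also: 0% = neutral control wells and 100% = positive control wells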
# S100A4 inh HTS – inhibitors of S100A4-myosin IIA peptide binding, primary screen, biochemical, fluorescence polarization, TAMRA-MyoIIA peptide | inhibition, % at 10.7 µM | Protein S100-A4 (Homo sapiens), P26447 | 360,000 tested, 0.14% active;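 active = mean inhibition of at least 70% across replicates, with every replicate also reaching that level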
# Target sequence (P26447 whole entry, looked up): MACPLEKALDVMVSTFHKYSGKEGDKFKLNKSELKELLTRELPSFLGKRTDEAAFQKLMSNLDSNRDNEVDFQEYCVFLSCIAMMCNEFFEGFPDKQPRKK
#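 assay system = human S100A4 monomer with TAMRA-labelled myosin IIA peptide | also added = labelled myosin peptide probe, 5 nM | incubation = 5 min between mix addition and reading | control set = DMSO and TFP controls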
# C2C12 statin – suppressors of statin myotoxicity in C2C12 myotubes, primary screen, cell-based, single point, plate reader | rescue of ATP level, % at 7.49 µM | 330,000 tested, 0.78% active | AID 602340, 2012 | C2C12 myotubes + simvastatin, ATP luminescence, 48 h; scaled: DMSO 0, geranylgeraniol control 100;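 active = mean ATP rescue above about 67%, or every replicate alone reaching that limit, limit read from the data, passing the limit was not always enough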;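 also: myotubes were challenged with 10 µM simvastatin during compound exposure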
# DENV2 CPE rescue – inhibitors of DENV2 cytopathic effect, primary screen, cell-based, plate reader, single concentration; DENV2-infected cells, cytopathic effect rescue; CPE inhibition, % at 9.99 µM; 350,000 tested, 1.7% active; in the data active = CPE inhibition above about 20%, passing the limit was not always enough; tested in BHK-21 cells;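 also: 0% = median of neutral control wells and 100% = median of positive control wells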
# SIRT5 inh – SIRT5 desuccinylase inhibitors, primary screen, biochemical, fluorescence imaging, single point, set 5; NAD-dependent protein deacylase sirtuin-5, mitochondrial (Homo sapiens), Q9NXA8; inhibition, % at 15 µM; 330,000 tested, 1.1% active; Purified SirT5, succinyl-peptide AMC, trypsin-coupled fluorescence; in the data active = inhibition above about 15%
# Target sequence (Q9NXA8 whole entry, looked up): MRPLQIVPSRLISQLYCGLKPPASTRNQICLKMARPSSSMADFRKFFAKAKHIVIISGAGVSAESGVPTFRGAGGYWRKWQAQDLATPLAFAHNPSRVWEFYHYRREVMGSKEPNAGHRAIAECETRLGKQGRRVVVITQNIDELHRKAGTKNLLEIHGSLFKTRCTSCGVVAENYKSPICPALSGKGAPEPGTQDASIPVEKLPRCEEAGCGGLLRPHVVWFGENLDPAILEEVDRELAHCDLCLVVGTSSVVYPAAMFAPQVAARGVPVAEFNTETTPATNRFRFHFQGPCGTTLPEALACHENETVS
# * = called active by the depositor; ? = inconclusive; / = not tested or not shown.
SMILES,PGC1a acetyl inh,S100A4 inh HTS,C2C12 statin,DENV2 CPE rescue,SIRT5 inh
C[C@H]1CN([C@@H](C)CO)C(=O)Cc2cc(NC(=O)CCCCCC(=O)Nc3ccccc3N)ccc2O[C@@H]1CN(C)Cc1ccccc1,8,-3,18,-2,/
CCc1nnc(N/N=C/c2c(Cl)cccc2Cl)n1N,64*,/,-38,/,/
COC(=O)C1(C(=O)OC)c2ccccc2N(S(=O)(=O)c2ccc(C)cc2)C1CC(C)=O (stereo unspecified),/,0,/,7,2
Cc1ccc(S(=O)(=O)Nc2ccc3c(c2)CC(=O)N([C@H](C)CO)C[C@H](C)[C@@H](CN(C)S(=O)(=O)c2c(C)noc2C)O3)cc1,1,-2,0,-4,16*
C[C@@H]1CN([C@@H](C)CO)C(=O)c2cc(C#CC3(O)CCCC3)cnc2O[C@H]1CN(C)C(=O)Nc1ccc2c(c1)OCO2,-1,1,0,9,2
CCNC(=O)Nc1ccc2c(c1)C(=O)N(C)[C@H]1CC[C@@H](CC(=O)Nc3ccccc3)O[C@H]1CO2,4,11,-31,5,-3
O=C(C[C@@H]1CC[C@H]2[C@@H](COC[C@@H](O)CN2Cc2cccc(F)c2)O1)NCCc1ccncc1,3,14,5,-13,-10
CCS(=O)(=O)c1ccc(-c2csc(-c3ccc(Cl)cc3)n2)c(Cl)c1Cl,0,/,103*,/,/
Cc1[nH]c2ccccc2c1/C=N/NC(=O)CNC(=O)COc1ccccc1,-8,9,0,-2,113*
COCC(=O)N1C[C@H]2[C@@H](c3ccccc31)[C@@H](CO)N2C(=O)Nc1ccccc1F,3,102*,0,?,9
CCOc1ccc(C2C(C(=O)Nc3ccc(F)cc3)=C(C)Nc3nc(CCCO)nn32)cc1 (stereo unspecified),/,-2,-11,1,-4
CC(C)N(C[C@@H]1CSCCS(=O)(=O)N1)C1CCCCC1,/,-1,/,-5,-3
C[C@H]1CN([C@@H](C)CO)C(=O)Cc2cc(NC(=O)C3CC3)ccc2O[C@H]1CN(C)S(C)(=O)=O,/,2,-3,1,0
CC1(NC(=O)c2cc(Cl)nc3ccccc23)CCS(=O)(=O)C1 (stereo unspecified),/,2,3,54*,-3
O=C(C[C@@H]1CC[C@@H](NS(=O)(=O)c2ccc(F)cc2)[C@@H](CO)O1)N1CCC(Cc2ccccc2)CC1,1,4,2,7,28*
O=C(O)C1CCC(=O)N(C2CCCCC2)C1c1ccccc1Cl (stereo unspecified),-1,3,6,14,-2
COc1ccc(C#Cc2ccc3c(c2)[C@]2(C(=O)N3)[C@H](C(=O)N3CCc4cc(OC)c(OC)cc4C3)[C@H]3C(=O)O[C@H](c4ccccc4)[C@H](c4ccccc4)N3[C@@H]2c2ccc(OCCO)cc2)cc1,-5,9,/,2,-4
C[C@@H]1CCCCO[C@H](CN(C)C(=O)C2CCCCC2)[C@H](C)CN([C@@H](C)CO)C(=O)c2cc(NS(=O)(=O)c3ccc(F)cc3)ccc2O1,-2,22,/,-9,16*
O=C(CS(=O)(=O)c1ccccc1)NC1CCCCC1,-3,1,12,-3,-2
CC(C)NC(=O)Nc1ccc2c(c1)C(=O)N([C@H](C)CO)C[C@@H](C)[C@H](CN(C)Cc1ccc(C(F)(F)F)cc1)O2,14,2,-3,7,15*
CCOc1ccc(S(=O)(=O)N2CCCCC2)cc1NC(=O)C1CCCC1,17,-2,-4,-5,/
CC(C)NC(=O)N[C@@H]1C=C[C@@H](CC(=O)NCCCN(C)C)O[C@@H]1CO,4,-6,-10,8,2
CNC[C@H]1Oc2ccc(NC(=O)CCN3CCOCC3)cc2C(=O)N([C@H](C)CO)C[C@@H]1C,10,3,-19,27*,-2
c1ccc(C[C@H]2CN=C(Nc3ccccc3)N2CCCC2CCCCC2)cc1,-1,4,-17,1,/
CN1C(=O)c2cc(NC(=O)c3ccccc3Cl)ccc2OC[C@@H]2O[C@@H](CC(=O)NCC(F)(F)F)CC[C@H]21,/,127*,22,-7,4
